Test results published in ChEMBL document CHEMBL4359864, “The synthesis and in vitro biological evaluation of novel fluorinated tetrahydrobenzo[j]phenanthridine-7,12-diones against Mycobacterium tuberculosis” (Eur J Med Chem, 2019).
Values after ≈ are worked out from the molar mass of the structure shown.

Columns and labels:
Escherichia coli = test: Antibacterial activity against Escherichia coli ATCC 8739 incubated for 24 hrs by resazurin dye based fluorimetric assay; type: functional, organism-based; settings: ATCC 8739, ATCC 8739, 24 h
In short: (§1)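 Resazurin microtiter assay: compounds from 10 mM DMSO stock, twofold serial dilutions from 64 µM final in growth medium, in triplicate. Inoculum from frozen glycerol stocks. Exposure 24 h, or 7 days for Mtb H37Ra (7H9 + 0.5% glycerol + 10% OADC). Then 0.01% resazurin was added and plates were incubated at 37°C until pink. Fluorescence read at ex 550/em 590 nm; mean of triplicates.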

Pseudomonas aeruginosa = test: Antibacterial activity against Pseudomonas aeruginosa ATCC 9027 incubated for 24 hrs by resazurin dye based fluorimetric assay; type: functional, organism-based; settings: ATCC 9027, 24 h; in short: as §1
Klebsiella pneumoniae = test: Antibacterial activity against Klebsiella pneumoniae ATCC 13883 incubated for 24 hrs by resazurin dye based fluorimetric assay; type: functional, organism-based; settings: ATCC 13883, 24 h; in short: as §1
Enterococcus faecium = test: Antibacterial activity against Enterococcus faecium ATCC 19434 incubated for 24 hrs by resazurin dye based fluorimetric assay; type: functional, organism-based; settings: ATCC 19434, 24 h; in short: as §1
Staphylococcus aureus = test: Antibacterial activity against Staphylococcus aureus ATCC 6538 incubated for 24 hrs by resazurin dye based fluorimetric assay; type: functional, organism-based; settings: ATCC 6538, 24 h; in short: as §1
Streptococcus pneumoniae = test: Antibacterial activity against Streptococcus pneumoniae ATCC BAA-334 incubated for 24 hrs by resazurin dye based fluorimetric assay; type: functional, organism-based; settings: ATCC BAA-334, 24 h; in short: as §1
[1] = tested on: Mycobacterium tuberculosis; test: Antibacterial activity against Mycobacterium tuberculosis H37Ra ATCC 25177 incubated for 7 days by resazurin dye based fluorimetric assay; type: functional, organism-based; settings: H37Ra ATCC 25177, 168 h; in short: as §1
[2] = tested on: Mycobacterium tuberculosis; test: Antimycobacterial activity against Mycobacterium tuberculosis H37Ra lux incubated for 7 days by luminometric assay; type: functional, organism-based; settings: 168 h
In short: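 Twofold serial dilutions in 7H9/OADC/glycerol, in triplicate, inoculated with a suspension of 10.000 RLU per mL. After 7 days, n-decanal (1% v/v in ethanol) was added and luminescence read. IC50 and MIC (90% growth reduction) were derived from the mean of triplicates.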

[3] = Cytotoxicity against mouse J774A.1 cells assessed as reduction in cell viability incubated for 24 hrs by neutral red uptake assay; type: cell-based, J774.A1
In short: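 J774A.1 cells in DMEM + 10% iFCS, 37°C, 5% CO2, seeded at 40.000 cells/well and left overnight. Twofold dilutions from 128 µM final; 24 h exposure. Neutral red uptake for 3 h, dye extracted with 1:1 ethanol/acetic acid, OD read at 530 nm (reference 620 nm). CC50 = 50% reduction in uptake; mean of triplicates.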

[4] = Selectivity index, ratio of […] for cytotoxicity against mouse J774A.1 cells; type: toxicity, cell-based; settings: read-out: Selectivity Index
Mycobacterium marinum = test: Antimycobacterial activity against Mycobacterium marinum NCTC 2275 by resazurin dye based fluorimetric assay; type: functional, organism-based
In short: (§2)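 Resazurin microtiter method as for the bacterial panel. Mycobacteria grown in 7H9 with 10% OADC and 0.5% glycerol; for BCG, 0.05% Tween 80 replaced the glycerol. Cultures were sonicated and needle-passed to single cells. Incubation at 37°C, or 32°C for M. marinum. Fluorescence read at ex 550/em 590 nm; mean of triplicates.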

[5] = Antimycobacterial activity against Mycobacterium avium subsp. avium ATCC 25291 by resazurin dye based fluorimetric assay; type: functional; in short: as §2
CYP450 [6] = molecular target: T1, CYP450 (Homo sapiens, UniProt P04798+P05177+P05181+P08684+P10632+P10635+P11509+P11712+P13584+P20813+P20815+P20853+P24462+P24903+P33260+P33261+P51589+P78329+P98187+Q02928+Q08477+Q16678+Q16696+Q5TCH4+Q6VVX0+Q7Z449+Q8TAV3+Q96SQ9+Q9HB55); test: Microsomal stability in human liver microsomes assessed as CYP450-mediated metabolism by measuring compound remaining at 5 uM and measured for 15 mins in presence of NADPH by UPLC-MS/MS analysis (reference value: 100%); type: ADME; settings: read-out: Stability
In short: (§3)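 Compound at 5 µM with 0.5 mg/mL liver microsomes in PBS. Phase I was started with 1 mM NADPH; phase II used 2 mM UDPGA. Diclofenac served as reference. Samples taken at 0, 15, 30 and 60 min were quenched in ice-cold acetonitrile, centrifuged at 4°C and analysed by LC-MS. Mean of at least two replicates ± SD.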

CYP450 [7] = molecular target: T1, CYP450; test: Microsomal stability in human liver microsomes assessed as CYP450-mediated metabolism by measuring compound remaining at 5 uM and measured for 30 mins in presence of NADPH by UPLC-MS/MS analysis (reference value: 100%); type: ADME; settings: read-out: Stability; in short: as §3
CYP450 [8] = molecular target: T1, CYP450; test: Microsomal stability in human liver microsomes assessed as CYP450-mediated metabolism by measuring compound remaining at 5 uM and measured for 60 mins in presence of NADPH by UPLC-MS/MS analysis (reference value: 100%); type: ADME; settings: read-out: Stability; in short: as §3
UGT [9] = molecular target: T2, UGT (Homo sapiens, UniProt O60656+O75310+O75795+P06133+P0DTE4+P0DTE5+P16662+P19224+P22309+P22310+P35503+P35504+P36537+P54855+Q6UWM9+Q9BY64+Q9HAW7+Q9HAW8+Q9HAW9); test: Microsomal stability in human liver microsomes assessed as UGT-mediated metabolism by measuring compound remaining at 5 uM and measured for 15 mins in presence of UDPGA by UPLC-MS/MS analysis (reference value: 100%); type: ADME; settings: read-out: Stability; in short: as §3
UGT [10] = molecular target: T2, UGT; test: Microsomal stability in human liver microsomes assessed as UGT-mediated metabolism by measuring compound remaining at 5 uM and measured for 30 mins in presence of UDPGA by UPLC-MS/MS analysis (reference value: 100%); type: ADME; settings: read-out: Stability; in short: as §3
UGT [11] = molecular target: T2, UGT; test: Microsomal stability in human liver microsomes assessed as UGT-mediated metabolism by measuring compound remaining at 5 uM and measured for 60 mins in presence of UDPGA by UPLC-MS/MS analysis (reference value: 100%); type: ADME; settings: read-out: Stability; in short: as §3
CYP450 [12] = test: Microsomal stability in mouse liver microsomes assessed as CYP450-mediated metabolism by measuring compound remaining at 5 uM and measured for 15 mins in presence of NADPH by UPLC-MS/MS analysis (reference value: 100%); type: ADME; settings: read-out: Stability; in short: as §3
CYP450 [13] = test: Microsomal stability in mouse liver microsomes assessed as CYP450-mediated metabolism by measuring compound remaining at 5 uM and measured for 30 mins in presence of NADPH by UPLC-MS/MS analysis (reference value: 100%); type: ADME; settings: read-out: Stability; in short: as §3
CYP450 [14] = test: Microsomal stability in mouse liver microsomes assessed as CYP450-mediated metabolism by measuring compound remaining at 5 uM and measured for 60 mins in presence of NADPH by UPLC-MS/MS analysis (reference value: 100%); type: ADME; settings: read-out: Stability; in short: as §3
UGT [15] = test: Microsomal stability in mouse liver microsomes assessed as UGT-mediated metabolism by measuring compound remaining at 5 uM and measured for 15 mins in presence of UDPGA by UPLC-MS/MS analysis (reference value: 100%); type: ADME; settings: read-out: Stability; in short: as §3
UGT [16] = test: Microsomal stability in mouse liver microsomes assessed as UGT-mediated metabolism by measuring compound remaining at 5 uM and measured for 30 mins in presence of UDPGA by UPLC-MS/MS analysis (reference value: 100%); type: ADME; settings: read-out: Stability; in short: as §3
UGT [17] = test: Microsomal stability in mouse liver microsomes assessed as UGT-mediated metabolism by measuring compound remaining at 5 uM and measured for 60 mins in presence of UDPGA by UPLC-MS/MS analysis (reference value: 100%); type: ADME; settings: read-out: Stability; in short: as §3

| SMILES | IC50 (Escherichia coli) [µM] | IC50 (Pseudomonas aeruginosa) [µM] | IC50 (Klebsiella pneumoniae) [µM] | IC50 (Enterococcus faecium) [µM] | IC50 (Staphylococcus aureus) [µM] | IC50 (Streptococcus pneumoniae) [µM] | IC50 [1] [µM] | IC50 [2] [µM] | MIC90 [2] [µM] | CC50 at 24 h [3] [µM] | selectivity ratio [4] | IC50 (Mycobacterium marinum) [µM] | IC50 [5] [µM] | remaining at 0.25 h, 5 µM (CYP450 [6]) [%] | remaining at 0.5 h, 5 µM (CYP450 [7]) [%] | remaining at 1 h, 5 µM (CYP450 [8]) [%] | remaining at 0.25 h, 5 µM (UGT [9]) [%] | remaining at 0.5 h, 5 µM (UGT [10]) [%] | remaining at 1 h, 5 µM (UGT [11]) [%] | remaining at 0.25 h, 5 µM (CYP450 [12]) [%] | also measured |
| --- | --- | --- | --- | --- | --- | --- | --- | --- | --- | --- | --- | --- | --- | --- | --- | --- | --- | --- | --- | --- | --- |
| O=C1C2=C(C(=O)c3c1cnc1ccc(C(F)(F)F)cc31)C1CCC2C1 (stereo unspecified) | > 64 | > 64 | > 64 | > 64 | > 64 | > 64 | 2 to 4 | 2.51 | 9.23 (≈ 3.17 µg/mL) | 108 | 11.8 | 45.5 | 8.51 | 100 | 100 | 100 | 100 | 74 | 69 | 100 | remaining at 0.5 h, 5 µM (CYP450 [13]): 100%; remaining at 1 h, 5 µM (CYP450 [14]): 100%; remaining at 0.25 h, 5 µM (UGT [15]): 87%; remaining at 0.5 h, 5 µM (UGT [16]): 81%; remaining at 1 h, 5 µM (UGT [17]): 78% |
| O=C1C2=C(C(=O)c3c1cnc1cc(C(F)(F)F)ccc31)C1CCC2C1 (stereo unspecified) | > 64 | > 64 | > 64 | > 64 | > 64 | 32 to 64 | 2 to 4 | 3.05 | 7.95 (≈ 2.73 µg/mL) | 122 | 15.4 | 9 | 3.24 | 100 | 100 | 100 | 71 | 63 | 63 | 100 | remaining at 0.5 h, 5 µM (CYP450 [13]): 100%; remaining at 1 h, 5 µM (CYP450 [14]): 100%; remaining at 0.25 h, 5 µM (UGT [15]): 62%; remaining at 0.5 h, 5 µM (UGT [16]): 70%; remaining at 1 h, 5 µM (UGT [17]): 51% |
| CCn1cc(C(=O)O)c(=O)c2cc(F)c(N3CCNCC3)cc21 [NORFLOXACIN] | > 0.25 | > 0.5 | – | – | – | – | – | – | – | – | – | – | – | – | – | – | – | – | – | – | – |
| O=C(O)c1cn(C2CC2)c2cc(N3CCNCC3)c(F)cc2c1=O [CIPROFLOXACIN] | – | – | < 0.25 | – | – | – | – | – | – | – | – | – | – | – | – | – | – | – | – | – | – |
| COc1c(N2C[C@@H]3CCCN[C@@H]3C2)c(F)cc2c(=O)c(C(=O)O)cn(C3CC3)c12 [MOXIFLOXACIN] | – | – | – | – | – | – | – | – | – | – | – | 0.14 | 0.19 | – | – | – | – | – | – | – | – |
| O=C(O)Cc1ccccc1Nc1c(Cl)cccc1Cl [DICLOFENAC] | – | – | – | – | – | – | – | – | – | – | – | – | – | 45 | 23 | 5 | 22 | 16 | 13 | – | – |
